From ChEMBL document CHEMBL1240350, “In vitro activity of CEM-101 against Streptococcus pneumoniae and Streptococcus pyogenes with defined macrolide resistance mechanisms” (Antimicrob Agents Chemother, 2010)
In brackets after ≈: the same amount, converted by molar mass.

How the values were obtained:
[1] = system: Streptococcus pneumoniae; experiment: Antibacterial activity against Streptococcus pneumoniae harboring mef(A) gene after overnight incubation by agar dilution method; type: functional
Summary of the method: (§1)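 Clinical isolates collected 1998–2008, with macrolide-resistance genes confirmed by PCR. MICs by agar dilution on Mueller-Hinton agar with 5% sheep blood. Inoculum 10^4 CFU/spot, incubated overnight at 35°C in ambient air. S. pneumoniae ATCC 49619 was the quality-control strain in every run.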

[2] = system: Streptococcus pneumoniae; experiment: Antibacterial activity against Streptococcus pneumoniae harboring erm(A) gene after overnight incubation by agar dilution method; type: functional; summary of the method: as §1
[3] = system: Streptococcus pneumoniae; experiment: Antibacterial activity against quinolone-susceptible Streptococcus pneumoniae after overnight incubation by agar dilution method; type: functional
Summary of the method: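 Agar dilution on Mueller-Hinton agar supplemented with 5% sheep blood. Inoculum 10^4 CFU/spot, incubated overnight at 35°C in ambient air. Test strains were clinical pneumococcal isolates. S. pneumoniae ATCC 49619 was included as the quality control strain in each run. MIC range, MIC50 and MIC90 were reported for each susceptibility category.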

[4] = system: Streptococcus pneumoniae; experiment: Antibacterial activity against macrolide-resistant Streptococcus pneumoniae harboring erm(B) gene after overnight incubation by agar dilution method; type: functional
Summary of the method: (§2)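 Agar dilution MICs on Mueller-Hinton agar with 5% sheep blood. Inoculum 10^4 CFU/spot, incubated overnight at 35°C in ambient air. Clinical S. pneumoniae or group A streptococcal isolates; resistance genotypes (erm(B), erm(A), mef(A)/mef(E)) were assigned by PCR. S. pneumoniae ATCC 49619 served as QC strain in each run. Range, MIC50 and MIC90 reported per phenotype group.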

[5] = system: Streptococcus pneumoniae; experiment: Antibacterial activity against macrolide-resistant Streptococcus pneumoniae harboring mef(A) gene after overnight incubation by agar dilution method; type: functional; summary of the method: as §2
[6] = system: Streptococcus pneumoniae; experiment: Antibacterial activity against macrolide-resistant Streptococcus pneumoniae harboring erm(B) and mef(A) gene after overnight incubation by agar dilution method; type: functional; summary of the method: as §2
[7] = system: Streptococcus pyogenes; experiment: Antibacterial activity against macrolide-susceptible Streptococcus pyogenes after overnight incubation by agar dilution method; type: functional
Summary of the method: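 Agar dilution on Mueller-Hinton agar supplemented with 5% sheep blood, inoculum 10^4 CFU/spot, read after overnight incubation at 35°C in ambient air. Clinical isolates with defined genotypes; S. pneumoniae ATCC 49619 quality control strain included in each run. MIC50/MIC90 are MICs inhibiting 50% and 90% of isolates.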

[8] = system: Streptococcus pyogenes; experiment: Antibacterial activity against Streptococcus pyogenes harboring erm(A) gene after overnight incubation by agar dilution method; type: functional; summary of the method: as §1
[9] = system: Streptococcus pneumoniae; experiment: Antibacterial activity against macrolide-susceptible Streptococcus pneumoniae 1077 after 15 passages and 10 compound-free subculturing by retest method; type: functional
[10] = system: Streptococcus pneumoniae; experiment: Antibacterial activity against macrolide-susceptible Streptococcus pneumoniae 1077 after 49 passages and 10 compound-free subculturing by retest method; type: functional
[11] = system: Streptococcus pneumoniae; experiment: Antibacterial activity against macrolide-resistant Streptococcus pneumoniae 3665 harboring mef(A) gene after 26 passages and 10 compound-free subculturing by retest method; type: functional
[12] = system: Streptococcus pneumoniae; experiment: Antibacterial activity against macrolide-resistant Streptococcus pneumoniae 1076 harboring erm(B) and mef(A) gene after 18 passages and 10 compound-free subculturing by retest method; type: functional
Summary of the method: (§3)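 Multistep selection by daily serial passage in subinhibitory drug concentrations. Medium was cation-adjusted Mueller-Hinton broth plus 5% lysed horse blood. Each day the next inoculum came from the tube 1–2 dilutions below the MIC whose turbidity matched the growth control, for up to 50 days. Clone MICs by CLSI macrodilution; identity to the parent confirmed by SmaI PFGE.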

[13] = system: Streptococcus pneumoniae; experiment: Antibacterial activity against macrolide-resistant Streptococcus pneumoniae 1635 harboring erm(A) gene after 32 passages and 10 compound-free subculturing by retest method; type: functional; summary of the method: as §3
[14] = system: Streptococcus pneumoniae; experiment: Antibacterial activity against macrolide-resistant Streptococcus pneumoniae 1635 harboring erm(A) gene after 49 passages and 10 compound-free subculturing by retest method; type: functional; summary of the method: as §3
[15] = system: Streptococcus pneumoniae; experiment: Antibacterial activity against macrolide-resistant Streptococcus pneumoniae 2686 harboring mutation in L4 ribosomal protein after 14 passages and 10 compound-free subculturing by retest method; type: functional
[16] = system: Streptococcus pneumoniae; experiment: Antibacterial activity against macrolide-resistant Streptococcus pneumoniae 2686 harboring mutation in L4 ribosomal protein after 25 passages and 10 compound-free subculturing by retest method; type: functional
[17] = system: Streptococcus pneumoniae; experiment: Antibacterial activity against macrolide-susceptible Streptococcus pneumoniae 7127 harboring S20N mutation in L4 ribosomal protein and A105V mutation in L22 ribosomal protein after 16 passages and 10 compound-free subculturing by retest method; type: functional
[18] = system: Streptococcus pneumoniae; experiment: Antibacterial activity against macrolide-susceptible Streptococcus pneumoniae 7127 harboring S20N mutation in L4 ribosomal protein and A105V mutation in L22 ribosomal protein after 38 passages and 10 compound-free subculturing by retest method; type: functional
[19] = system: Streptococcus pneumoniae; experiment: Antibacterial activity against macrolide-susceptible Streptococcus pneumoniae 7127 harboring S20N mutation in L4 ribosomal protein and A105V mutation in L22 ribosomal protein after 43 passages and 10 compound-free subculturing by retest method; type: functional
[20] = system: Streptococcus pneumoniae; experiment: Antibacterial activity against macrolide-resistant Streptococcus pneumoniae 3009 harboring mutation in 23S rRNA after 25 passages and 10 compound-free subculturing by retest method; type: functional
[21] = system: Streptococcus pneumoniae; experiment: Antibacterial activity against macrolide-resistant Streptococcus pneumoniae 3665 harboring mef(A) gene after overnight incubation by agar dilution method; type: functional
[22] = system: Streptococcus pneumoniae; experiment: Antibacterial activity against macrolide-susceptible Streptococcus pneumoniae 7127 harboring S20N mutation in L4 ribosomal protein and A105V mutation in L22 ribosomal protein after overnight incubation by agar dilution method; type: functional
[23] = system: Streptococcus pyogenes; experiment: Antibacterial activity against macrolide-susceptible Streptococcus pyogenes 2132 after overnight incubation by agar dilution method
[24] = system: Streptococcus pyogenes; experiment: Antibacterial activity against macrolide-resistant Streptococcus pyogenes 2094 harboring erm(A) gene after overnight incubation by agar dilution method
[25] = system: Streptococcus pyogenes; experiment: Antibacterial activity against macrolide-resistant Streptococcus pyogenes 2094 harboring erm(A) gene after 6 passages and 10 compound-free subculturing by retest method
[26] = system: Streptococcus pyogenes; experiment: Antibacterial activity against macrolide-resistant Streptococcus pyogenes 237 harboring mutation in L4 ribosomal protein after overnight incubation by agar dilution method
[27] = system: Streptococcus pyogenes; experiment: Antibacterial activity against macrolide-resistant Streptococcus pyogenes 2011 harboring mef(A) gene after 50 passages following overnight incubation by agar dilution method
[28] = system: Streptococcus pyogenes; experiment: Antibacterial activity against macrolide-resistant Streptococcus pyogenes 237 harboring mutation in L4 ribosomal protein after 20 passages and 10 compound-free subculturing by retest method
[29] = system: Streptococcus pneumoniae; experiment: Antibacterial activity against Streptococcus pneumoniae harboring mutation in L4 ribosomal protein after overnight incubation by agar dilution method; type: functional; summary of the method: as §1
[30] = system: Streptococcus pneumoniae; experiment: Antibacterial activity against macrolide-resistant Streptococcus pneumoniae harboring mutation in L4 ribosomal protein after overnight incubation by agar dilution method; type: functional; summary of the method: as §2
[31] = system: Streptococcus pyogenes; experiment: Antibacterial activity against Streptococcus pyogenes harboring mef(A) gene after overnight incubation by agar dilution method; type: functional; summary of the method: as §1
[32] = system: Streptococcus pyogenes; experiment: Antibacterial activity against macrolide-resistant Streptococcus pyogenes harboring mef(A) gene after overnight incubation by agar dilution method; type: functional; summary of the method: as §2

Compound: CC[C@H]1OC(=O)[C@@](C)(F)C(=O)[C@H](C)[C@@H](O[C@@H]2O[C@H](C)C[C@H](N(C)C)[C@H]2O)[C@](C)(OC)C[C@@H](C)C(=O)[C@H](C)[C@H]2N(CCCCn3cc(-c4cccc(N)c4)nn3)C(=O)O[C@]12C [SOLITHROMYCIN]
- MIC50 [1]: 0.03 µg/mL (≈ 0.0355 µM)
- MIC90 [1]: 0.125 µg/mL (≈ 0.148 µM)
- MIC [2]: 0.008 µg/mL (≈ 0.00947 µM)
- MIC50 [3]: 0.03 µg/mL (≈ 0.0355 µM)
- MIC90 [3]: 0.25 µg/mL (≈ 0.296 µM)
- MIC50 [4]: 0.03 µg/mL (≈ 0.0355 µM)
- MIC90 [4]: 0.5 µg/mL (≈ 0.592 µM)
- MIC50 [5]: 0.03 µg/mL (≈ 0.0355 µM)
- MIC90 [5]: 0.125 µg/mL (≈ 0.148 µM)
- MIC50 [6]: 0.125 µg/mL (≈ 0.148 µM)
- MIC90 [6]: 0.25 µg/mL (≈ 0.296 µM)
- MIC50 [7]: 0.015 µg/mL (≈ 0.0178 µM)
- MIC90 [7]: 0.03 µg/mL (≈ 0.0355 µM)
- MIC50 [8]: 0.03 µg/mL (≈ 0.0355 µM)
- MIC90 [8]: 0.125 µg/mL (≈ 0.148 µM)
- MIC [9]: 0.06 µg/mL (≈ 0.071 µM)
- MIC [10]: 0.06 µg/mL (≈ 0.071 µM)
- MIC [11]: 0.06 µg/mL (≈ 0.071 µM)
- MIC [12]: 32 µg/mL (≈ 37.9 µM)
- MIC [13]: 0.125 µg/mL (≈ 0.148 µM)
- MIC [14]: 0.008 µg/mL (≈ 0.00947 µM)
- MIC [15]: 0.03 µg/mL (≈ 0.0355 µM)
- MIC [16]: 0.016 µg/mL (≈ 0.0189 µM)
- MIC [17]: 0.06 µg/mL (≈ 0.071 µM)
- MIC [18]: 0.008 µg/mL (≈ 0.00947 µM)
- MIC [19]: 0.004 µg/mL (≈ 0.00473 µM)
- MIC [20]: 0.03 µg/mL (≈ 0.0355 µM)
- MIC [21]: 0.03 µg/mL (≈ 0.0355 µM)
- MIC [22]: 0.008 µg/mL (≈ 0.00947 µM)
- MIC [23]: 0.008 µg/mL (≈ 0.00947 µM)
- MIC [24]: 0.03 µg/mL (≈ 0.0355 µM)
- MIC [25]: 0.016 µg/mL (≈ 0.0189 µM)
- MIC [26]: 0.03 µg/mL (≈ 0.0355 µM)
- MIC [27]: 0.125 µg/mL (≈ 0.148 µM)
- MIC [28]: 0.5 µg/mL (≈ 0.592 µM)

Compound: CC[C@H]1OC(=O)[C@H](C)C(=O)[C@H](C)[C@@H](O[C@@H]2O[C@H](C)C[C@H](N(C)C)[C@H]2O)[C@](C)(OC)C[C@@H](C)C(=O)[C@H](C)[C@H]2N(CCCCn3cnc(-c4cccnc4)c3)C(=O)O[C@]12C [TELITHROMYCIN]
- MIC50 [1]: 0.125 µg/mL (≈ 0.154 µM)
- MIC90 [1]: 0.25 µg/mL (≈ 0.308 µM)
- MIC [2]: 0.03 µg/mL (≈ 0.0369 µM)
- MIC50 [29]: 0.125 µg/mL (≈ 0.154 µM)
- MIC90 [29]: 0.25 µg/mL (≈ 0.308 µM)
- MIC50 [3]: 0.125 µg/mL (≈ 0.154 µM)
- MIC90 [3]: 0.5 µg/mL (≈ 0.616 µM)
- MIC50 [4]: 0.06 µg/mL (≈ 0.0739 µM)
- MIC90 [4]: 1 µg/mL (≈ 1.23 µM)
- MIC50 [5]: 0.125 µg/mL (≈ 0.154 µM)
- MIC90 [5]: 0.25 µg/mL (≈ 0.308 µM)
- MIC50 [6]: 0.5 µg/mL (≈ 0.616 µM)
- MIC90 [6]: 1 µg/mL (≈ 1.23 µM)
- MIC50 [30]: 0.125 µg/mL (≈ 0.154 µM)
- MIC90 [30]: 0.25 µg/mL (≈ 0.308 µM)
- MIC50 [7]: 0.06 µg/mL (≈ 0.0739 µM)
- MIC90 [7]: 0.06 µg/mL (≈ 0.0739 µM)
- MIC50 [31]: 0.5 µg/mL (≈ 0.616 µM)
- MIC90 [31]: 1 µg/mL (≈ 1.23 µM)
- MIC50 [8]: 0.06 µg/mL (≈ 0.0739 µM)
- MIC90 [8]: 0.125 µg/mL (≈ 0.154 µM)
- MIC50 [32]: 0.5 µg/mL (≈ 0.616 µM)
- MIC90 [32]: 1 µg/mL (≈ 1.23 µM)
- MIC [9]: 0.25 µg/mL (≈ 0.308 µM)
- MIC [10]: 0.06 µg/mL (≈ 0.0739 µM)
- MIC [11]: 0.06 µg/mL (≈ 0.0739 µM)
- MIC [12]: 32 µg/mL (≈ 39.4 µM)
- MIC [13]: 0.03 µg/mL (≈ 0.0369 µM)
- MIC [14]: 0.016 µg/mL (≈ 0.0197 µM)
- MIC [15]: 0.06 µg/mL (≈ 0.0739 µM)
- MIC [16]: 0.5 µg/mL (≈ 0.616 µM)
- MIC [17]: 0.06 µg/mL (≈ 0.0739 µM)
- MIC [18]: 0.03 µg/mL (≈ 0.0369 µM)
- MIC [19]: 0.008 µg/mL (≈ 0.00985 µM)
- MIC [20]: 0.06 µg/mL (≈ 0.0739 µM)
- MIC [21]: 0.125 µg/mL (≈ 0.154 µM)
- MIC [22]: 0.008 µg/mL (≈ 0.00985 µM)
- MIC [23]: 0.008 µg/mL (≈ 0.00985 µM)
- MIC [24]: 0.03 µg/mL (≈ 0.0369 µM)
- MIC [25]: 0.03 µg/mL (≈ 0.0369 µM)
- MIC [26]: 0.06 µg/mL (≈ 0.0739 µM)
- MIC [27]: 1 µg/mL (≈ 1.23 µM)
- MIC [28]: 1 µg/mL (≈ 1.23 µM)
